Screening results: PubChem BioAssay, several laboratories
Only some compounds are listed: those with a hit (about 2.1% of all), similar ones and a draw of the others.
Scp1 inh: inhibitors of human Scp-1 phosphatase; Recombinant Scp1, phosphopeptide, malachite green phosphate absorbance; inhibition, % at 20 µM; 340,000 compounds, 0.88% hits; AID 493091;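 active = inhibition above about 50% at 20 µM, limit read from the data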;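 also: plate controls were DMSO wells with enzyme for no effect and wells lacking enzyme for full effect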
Target sequence (Q9GZU7 76-261 limits assumed): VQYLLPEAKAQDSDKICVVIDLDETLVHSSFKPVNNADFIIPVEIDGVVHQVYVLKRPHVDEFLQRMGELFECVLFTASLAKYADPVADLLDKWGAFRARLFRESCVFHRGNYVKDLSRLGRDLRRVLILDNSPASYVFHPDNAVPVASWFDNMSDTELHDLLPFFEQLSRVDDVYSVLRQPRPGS
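assay system = SCP-1 phosphatase catalytic domain, residues 76-261 | buffer or medium = 50 mM Tris acetate pH 5.5, 0.005% Tween-20, 10 mM MgCl2 | incubation = enzyme reaction 45 min at room temperature, colour 5 min, stabilisation 30 min | signal = Phosphate-binding colour reagent, absorbance read at 630 nm | measure = % inhibition at 20 µM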
GRK2 aptamer HTS: blocks RNA aptamer binding to human GRK2; P25098; 330,000 compounds, 0.59% hits; inhibition of aptamer binding, % at 10 µM; AID 488847; bead flow cytometry, FAM-aptamer displacement from GRK2;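 active = inhibition of aptamer binding above 40%, roughly 3 SD of noise, on plates passing a quality check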;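 also: median bead fluorescence of bound FAM aptamer so fluorescent compounds give negative values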
DNMT1 block: inhibitors of human DNMT1 | DNMT1 molecular beacon, Hinp1I cleavage, fluorescence | inhibition (reported as % activation of signal), % at 10 µM | 360,000 compounds, 0.83% hits | AID 588458; in the data active = inhibition above about 50%
LMPTP block: blocks human LMPTP phosphatase; recombinant LMPTP-A, OMFP fluorogenic substrate, fluorescence intensity; inhibition, % at 20 µM; 360,000 compounds, 0.22% hits; AID 651560;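 active = compounds that cut the enzyme signal by at least half of the control window in the single-dose screen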;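 also: plate controls were DMSO wells with enzyme plus substrate for no effect and substrate without enzyme for full effect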
Target sequence (P24666 whole entry, looked up): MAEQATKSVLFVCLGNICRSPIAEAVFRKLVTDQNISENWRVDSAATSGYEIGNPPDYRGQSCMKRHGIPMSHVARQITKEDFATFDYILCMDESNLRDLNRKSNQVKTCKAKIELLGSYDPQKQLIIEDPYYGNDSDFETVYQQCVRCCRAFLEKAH
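Assay system: LMPTP-A, protein tyrosine phosphatase of low molecular weight / Medium: pH 6.0 Bis-Tris buffer with DTT and Triton X-100 / Schedule: 50 min enzyme reaction at room temperature, protected from light / Measured by: endpoint fluorescence intensity from OMFP dephosphorylation / Read-out basis: % inhibition relative to no-enzyme and uninhibited control wells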
SUMO1-SIM PPI: alters human SUMO1 binding to SIM partners | P63165 | SUMO1 binding to a labelled peptide, TR-FRET, 1 h | inhibition, % at 20 µM | 360,000 compounds, 0.33% hits | AID 602429; in the data active = inhibition above about 37%
Target sequence (P63165 whole entry, looked up): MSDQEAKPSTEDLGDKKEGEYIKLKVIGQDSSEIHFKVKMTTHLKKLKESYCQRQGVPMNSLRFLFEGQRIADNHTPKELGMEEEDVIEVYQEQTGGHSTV
STEP block: blocks human striatal-enriched tyrosine phosphatase. recombinant STEP, OMFP fluorogenic substrate, fluorescence. inhibition, % at 20 µM. 360,000 compounds, 0.25% hits. AID 588621;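 active = inhibition at 20 µM, scaled per plate between control wells, above about 37%, limit read from the data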;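 also: 0% = DMSO with enzyme and substrate and 100% = substrate only without enzyme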
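Material: STEP (striatal-enriched tyrosine phosphatase) enzyme, cell-free; Compound dosing: 20 µM single dose in 1% DMSO; Technique: fluorescence read at 480 nm ex / 540 nm em; Times: reaction 20 min, ambient temperature; Medium: 50 mM Bis-Tris pH 6.0 with 2.5 mM DTT and 0.005% Tween 20; Also added: OMFP at 25 µM.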
Scp1 confirm: Scp-1 (human) inhibition, single-dose confirmed | 2,500 compounds, 61% hits | inhibition, % at 20 µM | shares compounds with Scp1 inh | recombinant SCP-1 catalytic domain, phosphate release, malachite green absorbance;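 also: plate controls were DMSO with enzyme for no effect and buffer wells lacking enzyme for full effect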
Scp-1 MG ctr: counter-screen for Scp-1 inhibitors: colorimetric interference; shares compounds with Scp1 inh; Colorimetric interference counterscreen, malachite green absorbance 630 nm; apparent inhibition (interference), % at 20 µM; 2,500 tested, under 10 active; AID 540313;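 also: compounds added after enzyme reaction finished so only phosphate colour detection is probed; plate controls were DMSO wells with completed Scp-1 reaction for no effect and substrate wells lacking enzyme for full effect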
Scp1 DSF: validation of human Scp-1 inhibitors by thermal shift binding. shares compounds with Scp1 inh. Recombinant SCP1, Sypro Orange thermal shift Tm. thermal shift relative to vanadate control, % at 40 µM. 1,500 compounds, 25% hits. AID 540329;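 active = substances whose mean melting-temperature shift, as a percentage of the reference inhibitor's shift, reaches about 5.3%, limit read from the data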;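 also: 0% = Tm of DMSO wells and 100% = Tm with sodium orthovanadate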
* marks the source's active call; other numbers are inactive results; . = no result given.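 The calls were made as follows, unless noted: active = inhibition of at least 30% at 20 µM; inactive = the rest.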

SMILES	Scp1 inh	GRK2 aptamer HTS	DNMT1 block	LMPTP block	SUMO1-SIM PPI	STEP block	Scp1 confirm	Scp-1 MG ctr	Scp1 DSF
O=C(O)COc1ccccc1/C=C1\SC(=S)N(/N=C/c2ccccc2O)C1=O	63*	1	-8	1	31	1	59*	-13	8.2*
O=C(Cn1c(=O)cnc2ccccc21)Nc1cc(Cl)ccc1N1CCOCC1	53*	0	40	1	-12	12	48*	-11	3
C[N+]1(CCOS(=O)C23CC4CC(CC(C4)C2)C3)CCOCC1 (stereo not drawn)	105*	3	0	-2	3	-3	-5	-7	.
CC(C)c1cc(C(=O)O)c2cnn(C(C)C)c2n1	-5	0	1	-2	0	0	.	.	.
O=C1N/C(=N/N=C/c2ccc(O)cc2)SC1Cc1ccccc1 (stereo not drawn)	16	0	0	-1	1	1	.	.	.
COc1ccc(NC(=O)N(C)C[C@H]2Oc3ccc(NC(=O)Nc4ccc(C(F)(F)F)cc4)cc3C(=O)N([C@H](C)CO)C[C@@H]2C)cc1	50*	3	-18	3	5	0	13	-7	.
CCC(=O)Nc1cccc(-c2nnc(SCC(=O)NCc3ccco3)n2C)c1	98*	0	1	-3	-1	0	6	-7	.
O=C(Nc1ccc(Cl)cc1)OCc1cn(-c2ccc(Cl)cc2)nn1	84*	0	9	0	0	-3	-11	-21	.
CNc1ccccc1C(C)(C)c1cn(-c2ccc([N+](=O)[O-])cc2)nn1	-4	1	-2	0	-31	-2	.	.	.
CC(C)C[C@@H]1Cc2[nH][nH]c(=O)c2[C@H](C(C)C)O1	.	.	.	-1	10	.	.	.	.
CCc1nc2c(OCc3ccc(F)c(F)c3)cccn2c1N(C)C(=O)c1ccc(OC)cc1	.	.	-5	1	0	1	.	.	.
CC(C)S(=O)(=O)C1=NSC2=NC(=O)/C(=C\c3ccc(-c4cccc(C(=O)O)c4)o3)C(=N)N21	65*	.	35	2	9	3	68*	-7	5
CCC(C)NC(=S)NNC(=O)c1ccc(C(C)(C)C)cc1 (stereo not drawn)	-18	2	-1	-2	-4	-2	.	.	.
Cc1c(NS(=O)(=O)c2cc(C(=O)NCCN(C)C)ccc2Cl)c(=O)n(-c2ccccc2)n1C	73*	0	26	18	13	23	37*	-11	-11
Cc1c(C(=O)O)sc2nc(/C=C/c3cccc(F)c3)[nH]c(=O)c12	81*	1	4	0	-8	7	21	-5	.
Cn1c(SCC(=O)NCc2ccco2)nnc1-c1ccccc1	-3	1	1	0	4	1	.	.	.
COc1ccc(S(=O)(=O)N2CCN(C(=O)c3ccc([N+](=O)[O-])o3)CC2)cc1	51*	8	8	1	-35	6	42*	-15	4
C[C@H](NS(=O)(=O)OCC(Cl)(Cl)Cl)C1CC1c1ccccc1 (stereo partly drawn)	-1	2	17	0	8	1	.	.	.
Cc1ccccc1OCc1nc2ccccc2c(=O)n1/N=C/c1cn[nH]c1-c1ccccc1	-4	3	-5	2	0	-3	.	.	.
CCCn1c(SC(C)C(=O)NC2CC2)nnc1-c1ccncc1 (stereo not drawn)	-3	0	8	-1	-4	-2	.	.	.
COc1cc([C@H]2OC[C@H]3[C@@H]2CO[C@H]3c2ccc(O)c(OC)c2)ccc1O	-8	0	-6	-1	6	-1	.	.	.
COC(=O)CCCC(=O)NC1CCCc2c1cnn2-c1ccc(F)cc1F (stereo not drawn)	-5	0	0	0	3	2	.	.	.
Cc1ccc(-c2nc3ccccc3nc2-c2ccccc2)cc1	0	5	-1	3	-15	1	.	.	.
O=C(Nc1cc(S(=O)(=O)Nc2ccc(Cl)cc2)ccc1O)c1ccc(S(=O)(=O)N2CCCCCC2)cc1	81*	2	-1	3	5	6	77*	-15	9.9*
C[n+]1ccccc1C1CCCC/C1=N\NC(N)=S (stereo not drawn)	113*	3	8	-1	-2	0	100*	1	-9
SMILES	Scp1 inh	GRK2 aptamer HTS	DNMT1 block	LMPTP block	SUMO1-SIM PPI	STEP block	Scp1 confirm	Scp-1 MG ctr	Scp1 DSF
COc1cccc(C(=O)c2cn(CC(=O)NCc3ccco3)c3nc(C)ccc3c2=O)c1	62*	5	14	12	11	-1	66*	-8	-12
CCCc1nnc(SCC(=O)Nc2nc(C)cs2)n1CCOC	4	2	2	0	27	0	.	.	.
O=C1NCCCC2c3c(cc(Br)c(O)c3Br)OC12N1CCCCC1 (stereo not drawn)	57*	1	1	1	4	-2	-9	-20	.
Cc1ccccc1C(=O)NC1CCSC1=O (stereo not drawn)	64*	1	4	0	-5	4	14	-16	.
CC(=O)OCCCn1c(C)[n+](C)c2cc(Cl)c(Cl)cc21	73*	0	9	-1	-3	-4	-7	-11	.
C[C@@H]1CC=C[C@@H]2[C@H]1C(=O)N(Cc1ccccc1)[C@H]2c1cccc(C#Cc2ccccc2)c1	70*	0	3	5	-1	2	42*	-22	-16
COCCN(C(=O)C1CCN(C(=O)c2ccccc2C)CC1)c1c(N)n(CC(C)C)c(=O)[nH]c1=O	63*	0	6	-2	1	-4	77*	-17	-1
CC[N+](CC)(CC)CCOc1ccc(/C=C/c2ccccc2)cc1	74*	0	3	0	-21	2	50*	3	-5
Cn1cc(Cl)c(C(=O)OCC(=O)c2ccccc2)n1	-9	0	3	-1	0	-2	.	.	.
Cc1ccc(C(=O)NC2CCS(=O)(=O)C2)cc1S(=O)(=O)N1CCCCCC1 (stereo not drawn)	1	3	2	-1	0	-3	.	.	.
Cc1ccc2nc(C(C)(C)C)c(Cc3cccc(Cl)c3)n2c1	.	.	11	0	5	3	.	.	.
COc1ccccc1N1C(=O)[C@@H]2C(C(=O)CN3C(=O)c4ccccc4C3=O)=NN[C@@H]2C1=O	-5	0	-7	1	-10	0	.	.	.
